Results published in ChEMBL document CHEMBL2177011, “Discovery, synthesis, and biological evaluation of orally active pyrrolidone derivatives as novel inhibitors of p53-MDM2 protein-protein interaction” (J Med Chem, 2012).

Columns and labels:
[1] = system: A549; assay: Antitumor activity against human A549 cells expressing wild type p53 xenografted in nude BALB/C mouse assessed as inhibition of tumor growth at 300 mg/kg, po qd for 14 days; format: functional; conditions: A549, 336 h, read-out: TGI
In short: (§1)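 Male BALB/C nude mice (18−20 g) had A549 cells implanted subcutaneously in the right axilla. Dosing started on day 13, when tumors reached 100−300 mm³. Mice were randomized (6 per treatment group, 10 controls) and dosed by gavage once daily for 14 days. Caliper tumor volume (TV = 1/2 × a × b²) was taken every 4 days; relative tumor volume was used. Mice were sacrificed on day 29 or 33.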

[2] = system: A549; assay: Induction of apoptosis in human A549 cells expressing wild type p53 at 10 uM after 48 hrs using annexin V-FITC staining by flow cytometry assay; format: functional
In short: (§2)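 A549 cells (5 × 10⁵ cells/mL) were seeded in six-well plates and treated at 5−20 μM for 48 h. Cells were harvested by trypsinization, washed twice in cold PBS and resuspended in binding buffer. They were stained with annexin V-FITC for 15 min at room temperature, then with PI for 15 min in the dark, and analyzed by flow cytometry; n = 3.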

[3] = system: NCI-H1299; assay: Antiproliferative activity against p53 deficient human NCI-H1299 cells after 72 hrs by MTT assay; format: functional, cell-based; conditions: NCI-H1299, 72 h
In short: (§3)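 Cells seeded at 5−6 × 10⁴ per well and cultured 24 h, then exposed in triplicate wells to a range of compound concentrations for 72 h, with 0.1% DMSO as control. MTT (5 mg/mL solution) was added for 4 h at 37 °C, formazan dissolved in DMSO, absorbance read at 570 nm. Drug-free wells served as blanks; IC50 calculated.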

[4] = system: A549; assay: Induction of apoptosis in human A549 cells expressing wild type p53 after 48 hrs using annexin V-FITC staining by flow cytometry assay; format: functional, cell-based; in short: as §2
[5] = system: SAOS-2; assay: Antiproliferative activity against p53 deficient human Saos2 cells after 72 hrs by MTT assay; format: functional, cell-based; conditions: SAOS-2, 72 h; in short: as §3
[6] = system: A549; assay: Antitumor activity against human A549 cells expressing wild type p53 xenografted in nude BALB/C mouse assessed as inhibition of tumor growth at 200 mg/kg, po qd for 14 days; format: functional; conditions: A549, 336 h, read-out: TGI; in short: as §1
[7] = system: A549; assay: Induction of apoptosis in human A549 cells expressing wild type p53 at 20 uM after 48 hrs using annexin V-FITC staining by flow cytometry assay; format: functional; in short: as §2
[8] = system: Mus musculus; assay: Toxicity in nude BALB/C mouse assessed as mortality at 200 mg/kg, po qd for 14 days; format: organism-based; parameters: dose 200 mg/kg, route oral; conditions: in vivo, 336 h
In short: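 Male BALB/C nude mice (18−20 g) carried subcutaneous A549 implants in the right axilla. Dosing began once tumors reached 100−300 mm³, 13 days after implantation. Animals were randomized into groups of 6 per treatment and 10 controls, then given 200 mg/kg by gavage once daily for 14 consecutive days. Body weight was recorded every 4 days. Mice were sacrificed on day 29 or 33.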

[9] = system: Mus musculus; assay: Toxicity in human A549 cells expressing wild type p53 xenografted nude BALB/C mouse assessed as reduction of body weight at 300 mg/kg, po qd for 14 days; format: organism-based; parameters: dose 300 mg/kg, route oral; conditions: in vivo, 336 h
In short: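 Subcutaneous A549 xenografts (right axilla) in male BALB/C nude mice (18−20 g). From day 13 (tumors 100−300 mm³), the compound was given by gavage once daily for 14 days (6 animals per group; vehicle control group). Body weight was recorded every 4 days during treatment.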

[10] = target: Tumour suppressor protein p53/Mdm4 (Homo sapiens, UniProt P04637+O15151); assay: Inhibition of p53-MDMX interaction after 1 hr by fluorescence polarization assay; format: protein assay
Sequence of Tumour suppressor protein p53/Mdm4 (P04637 whole entry): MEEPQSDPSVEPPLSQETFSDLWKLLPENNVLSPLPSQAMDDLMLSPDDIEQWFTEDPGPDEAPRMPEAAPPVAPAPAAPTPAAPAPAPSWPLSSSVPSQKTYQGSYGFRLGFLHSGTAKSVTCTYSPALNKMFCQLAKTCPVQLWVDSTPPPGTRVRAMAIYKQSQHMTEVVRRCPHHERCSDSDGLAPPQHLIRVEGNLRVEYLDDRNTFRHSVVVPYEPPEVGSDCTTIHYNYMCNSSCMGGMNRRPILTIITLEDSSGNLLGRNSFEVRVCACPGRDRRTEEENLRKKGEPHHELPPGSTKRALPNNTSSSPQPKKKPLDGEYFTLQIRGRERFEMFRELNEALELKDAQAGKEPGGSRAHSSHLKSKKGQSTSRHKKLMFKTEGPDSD
Sequence of Tumour suppressor protein p53/Mdm4 (O15151 whole entry): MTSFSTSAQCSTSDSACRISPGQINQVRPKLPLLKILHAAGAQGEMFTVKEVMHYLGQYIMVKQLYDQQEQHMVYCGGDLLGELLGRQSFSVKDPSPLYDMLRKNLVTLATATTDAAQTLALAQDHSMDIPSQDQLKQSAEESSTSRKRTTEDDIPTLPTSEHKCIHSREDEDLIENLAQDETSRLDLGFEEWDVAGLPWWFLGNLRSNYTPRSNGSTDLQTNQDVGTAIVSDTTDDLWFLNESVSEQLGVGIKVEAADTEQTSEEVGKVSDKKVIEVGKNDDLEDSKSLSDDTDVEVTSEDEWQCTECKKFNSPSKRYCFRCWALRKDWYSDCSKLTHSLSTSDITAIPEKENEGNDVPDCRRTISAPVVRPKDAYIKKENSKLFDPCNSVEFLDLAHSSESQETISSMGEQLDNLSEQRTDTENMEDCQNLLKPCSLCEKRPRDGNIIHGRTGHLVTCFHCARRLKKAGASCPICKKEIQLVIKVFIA

[11] = system: A549; assay: Antiproliferative activity against human A549 cells expressing wild type p53 after 72 hrs by MTT assay; format: functional, cell-based; conditions: Homo sapiens, A549, 72 h; read-out: IC50; in short: as §3
[12] = system: A549; assay: Induction of apoptosis in human A549 cells expressing wild type p53 at 5 uM after 48 hrs using annexin V-FITC staining by flow cytometry assay; format: functional; in short: as §2
[13] = system: U2OS; assay: Antiproliferative activity against human U2OS cells expressing wild type p53 after 72 hrs by MTT assay; format: functional, cell-based; conditions: Homo sapiens, U2OS, 72 h; read-out: IC50; in short: as §3

| Structure (SMILES) | inhibition in vivo at 300 mg/kg [1] | Activity [2] | IC50 [3] | Activity [4] | IC50 [5] | inhibition in vivo at 200 mg/kg [6] | Activity [7] | Activity [8] | Activity [9] | Ki [10] | IC50 [11] | Activity [12] | IC50 [13] |
| --- | --- | --- | --- | --- | --- | --- | --- | --- | --- | --- | --- | --- | --- |
| C[C@@H](NC1=C(C(=O)c2ccccc2)[C@@H](c2ccc(Br)cc2)N(CCCn2ccnc2)C1=O)c1ccccc1 | 52.5% | 4.02% | 14.4 µM | Dose-dependent effect | 27.4 µM | 40% | 17.85% | Non-toxic | Non-toxic | Not Active | 1.97 µM | 0.63% | 28.1 µM |
| COc1ccc(C2=N[C@@H](c3ccc(Cl)cc3)[C@@H](c3ccc(Cl)cc3)N2C(=O)N2CCNC(=O)C2)c(OC(C)C)c1 [NUTLIN-3] | – | 6.46% | – | Dose-dependent effect | 31.6 µM | – | 15.49% | – | – | – | – | 0.9% | 14.3 µM |
